# Measured values pooled from the literature.
# Protocols differ between the studies behind these lines.
# Target: Tyrosine-protein kinase Fgr (FGR, Homo sapiens, UniProt P09769)
SMILES,read-out,method,concentration,remaining binding [%]
C[C@@H]1CN(c2cc(-c3nn(C)c4ccc(OC5(C)CC5)cc34)ncn2)C[C@H](C)O1,cell-free assay,competition with immobilised ligand,1 µM,90
C[C@@H](c1ccc(-n2cnc3c(N)ncnc32)cc1)N1CCc2nn(C)c(Cc3ccccc3)c2C1=O,binding,competition with immobilised ligand,0.1 µM,81
COc1cnc(Nc2cccc(S(N)(=O)=O)c2)nc1N1CCN(c2ccccc2)C(=O)C1,binding,competition with immobilised ligand,1 µM,100
O=C(NCc1ncc(C(F)(F)F)cc1Cl)c1ccc2c(c1)C1(CCS(=O)(=O)CC1)[C@H](C1CC1)N2S(=O)(=O)c1ccc(F)cc1,cell-free assay,competition with immobilised ligand,1 µM,100
O=C(NCC1CCOCC1)c1n[nH]cc1NC(=O)c1c(F)cccc1F,binding,competition with immobilised ligand,1 µM,100
Cc1noc([C@H]2C[C@@H](c3ccc(C(F)(F)F)cc3)CN(C(=O)N3CCS(=O)(=O)C3)C2)n1,cell-free assay,competition with immobilised ligand,1 µM,100
O=C(NCCCN1CCOCC1)c1ccc(Nc2nccc(-c3cc4ccccc4s3)n2)cc1,cell-free assay,competition with immobilised ligand,1 µM,79
CC(=O)Nc1c(C(C)=O)c(=O)n(C)c2nc(-c3ccc(Cl)cc3Cl)c(-c3ccc(Cl)cc3)cc12,cell-free assay,competition with immobilised ligand,1 µM,100
c1cnn2ncc(-c3ccnc(N4CCC45COC5)n3)c2c1,binding,,1 µM,100
C[C@H](c1cccc(C#N)c1)n1cc(Cl)cc(C(N)=O)c1=N,cell-free assay,competition with immobilised ligand,1 µM,80
CNC(=O)[C@@H]1CC[C@@H](n2c(-c3ccc4cnccc4c3)nc3ccc(C(=O)NCc4cccc(C(N)=O)c4)cc32)C1,binding,competition with immobilised ligand,1 µM,100
N[C@@H]1CCN(c2nccc(-c3cnn4ncccc34)n2)C1,binding,,1 µM,100
FC(F)(F)Oc1cccc(-c2cnc3ccc(-c4ccncc4)nn23)c1,cell-free assay,competition with immobilised ligand,5 µM,69
CC1CCCN1c1nccc(-c2cnn3ncccc23)n1 (stereo not drawn),binding,,1 µM,98
O=C(c1ccc(Nc2nccc(-c3cc4ccccc4s3)n2)cc1)N1CCC(N2CCCC2)CC1,cell-free assay,competition with immobilised ligand,1 µM,93
C[C@H]1CCN(c2nccc(-c3cnn4ncccc34)n2)C1,binding,,1 µM,100
COCCOc1nc(-c2ccc(Cl)nc2)nc2c1CN(C(=O)c1ncn3ccccc13)CC2,cell-free assay,competition with immobilised ligand,0.1 µM,100
CN(C)c1nccc(-c2cnn3ncccc23)n1,binding,,1 µM,100
O=C(c1ccc(Nc2ncc(Cl)c(-c3cc4ccccc4s3)n2)cc1)N1CCC(N2CCCC2)CC1,cell-free assay,competition with immobilised ligand,1 µM,92
COc1ccnn2ncc(-c3ccnc(N(C)C)n3)c12,binding,,1 µM,76
COc1ncc2cc3ccccc3nc2c1C#N,cell-free assay,competition with immobilised ligand,5 µM,100
